This is an account of results in ChEMBL document CHEMBL1123026, “Preparation and antiarthritic and analgesic activity of 4,5-diaryl-2-(substituted thio)-1H-imidazoles and their sulfoxides and sulfones” (1985).

What all share (format): functional
Experiment [1] concerns Mus musculus. The experiment is described as follows: Effective dose by mouse phenyl-p-benzoquinone writhing (PQW)assay after peroral administration; activity value ranges from (20.2-79.4). The conditions noted are these: po. The procedure, abridged:
(§1)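 Fasted (17-21 h) female white mice, 5-20 per double-blind test, dosed orally with compound suspended in 1% methylcellulose. 0.20 mL aqueous 0.01% phenyl-p-benzoquinone given i.p. 6 min before a 10-min observation for stretching/writhing. ED50 (dose protecting 50% of mice) calculated by the moving-average method.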
Background: An intraperitoneal irritant provokes the stretching counted in writhing tests.

Experiment [2] deals with Rattus norvegicus. In words: Effective dose determined against rat adjuvant arthritis after peroral administration. Particulars: po. The procedure, abridged: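 Male Lewis rats (130-150 g) given 0.1 mL Mycobacterium butyricum adjuvant (5 mg/mL in mineral oil) s.c. into the right hind paw; arthritis developed for 2 weeks. Groups of 10 matched for severity were dosed orally by gavage in PVA-acacia vehicle (10 mL/kg) for 7 days. Uninjected left paw volume was measured the day after the last dose. Percent decrease was calculated vs arthritic and nonarthritic controls. ED50 was read from a visually fitted semilog dose-response line.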

Experiment [3] has as its system Mus musculus. The experiment is described as follows: Effective dose by mouse phenyl-p-benzoquinone writhing (PQW)assay after peroral administration; activity value ranges from (2.3-15.7). Particulars: po. In a few lines: as §1
Experiment [4] concerns Mus musculus. In words: Effective dose by mouse phenyl-p-benzoquinone writhing (PQW)assay after peroral administration; activity value ranges from (1.9-10.1). The conditions noted are these: po. The procedure, abridged: as §1
Experiment [5] has as its system Mus musculus. In words: Effective dose by mouse phenyl-p-benzoquinone writhing (PQW)assay after peroral administration; activity value ranges from (0.23-1.22). Particulars: po.
For experiment [6], the system named is Mus musculus. The experiment is described as follows: Effective dose by mouse phenyl-p-benzoquinone writhing (PQW)assay after peroral administration; activity value ranges from (10.2-45.9). The conditions noted are these: po. The procedure, abridged:
as §1

Experiment [7] relates to Mus musculus. In words: Effective dose by mouse phenyl-p-benzoquinone writhing (PQW)assay after peroral administration; activity value ranges from (2.8-10.9). The conditions noted are these: po. The procedure, abridged:
as §1

Experiment [8] relates to Mus musculus. In words: Effective dose by mouse phenyl-p-benzoquinone writhing (PQW)assay after peroral administration; activity value ranges from (3.1 - 39.5). The conditions noted are these: po. The procedure, abridged:
as §1

In experiment [9] the test system is Mus musculus. The experiment is described as follows: Effective dose by mouse phenyl-p-benzoquinone writhing (PQW)assay after peroral administration; activity value ranges from (38.0-118.0). The conditions noted are these: po. The procedure, abridged:
as §1

The subject of experiment [10] is Mus musculus. The experiment is described as follows: Effective dose by mouse phenyl-p-benzoquinone writhing (PQW)assay after peroral administration; activity value ranges from (0.028-0.065). Particulars: po.
For experiment [11], the system named is Mus musculus. The experiment is described as follows: Effective dose determined by mouse phenyl-p-benzoquinone writhing (PQW) assay after peroral administration. The conditions noted are these: po. In a few lines:
as §1

In experiment [12] the test system is Rattus norvegicus. The experiment is described as follows: Decrease in paw volume by the effect of compound at a dose of 75 mg/kg, highest dose (75 mg/kg). The procedure, abridged:
(§2)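 Male Lewis rats (130-150 g) got 0.1 mL adjuvant (heat-killed Mycobacterium butyricum, 5 mg/mL in mineral oil) subplantar in the right hind paw and were left 2 weeks. Groups of 10 matched for severity were dosed orally by gavage (PVA-acacia vehicle, 10 mL/kg) for 7 days. Uninjected left hind paw volume was read the next day. % decrease = (arthritic control − treated)/(arthritic − nonarthritic control) × 100; Student's t-test.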

Experiment [13] concerns Mus musculus. In words: Effective dose by mouse phenyl-p-benzoquinone writhing (PQW)assay after peroral administration; 6.5-42.8. The conditions noted are these: po.
Experiment [14] relates to Mus musculus. The experiment is described as follows: Effective dose by mouse phenyl-p-benzoquinone writhing (PQW)assay after peroral administration; activity value ranges from (7.7-33.2). The conditions noted are these: po. In a few lines:
as §1

Experiment [15] relates to Mus musculus. The experiment is described as follows: Effective dose by mouse phenyl-p-benzoquinone writhing (PQW)assay after peroral administration; 14.9-77.8. Particulars: po.
Experiment [16] relates to Mus musculus. In words: Effective dose by mouse phenyl-p-benzoquinone writhing (PQW)assay after peroral administration; 5.3-45.9. The conditions noted are these: po.
Experiment [17] has as its system Mus musculus. The experiment is described as follows: Effective dose by mouse phenyl-p-benzoquinone writhing (PQW)assay after peroral administration; activity value ranges from (25.5-94.1). The conditions noted are these: po. The procedure, abridged: as §1
The subject of experiment [18] is Rattus norvegicus. In words: Decrease in paw volume by the effect of compound at a dose of 1 mg/kg. In a few lines:
as §2

Experiment [19] concerns Mus musculus. The experiment is described as follows: Effective dose by mouse phenyl-p-benzoquinone writhing (PQW)assay after peroral administration; activity value ranges from (6.0 - 18.0). The conditions noted are these: po. The procedure, abridged:
as §1

Experiment [20] has as its system Rattus norvegicus. In words: Decrease in paw volume was evaluated at dose 10 mg/kg. In a few lines: as §2
Experiment [21] deals with Mus musculus. The experiment is described as follows: Effective dose against mouse phenyl-p-benzoquinone writhing (PQW)assay, peroral administration; activity value ranges from (21.9-110). The conditions noted are these: po.
For experiment [22], the system named is Mus musculus. The experiment is described as follows: Effective dose by mouse phenyl-p-benzoquinone writhing (PQW)assay after peroral administration; 51.5-243. The conditions noted are these: po.
The test system of experiment [23] is Mus musculus. In words: Effective dose by mouse phenyl-p-benzoquinone writhing (PQW)assay after peroral administration; activity value ranges from (15.7 - 101.9). The conditions noted are these: po. In a few lines:
as §1

Broadly, the ED50 is the midpoint of the dose-response relation.

`COc1ccccc1-c1nc(S(=O)(=O)C(F)(F)C(F)F)[nH]c1-c1ccccc1OC`: the ED50 is 40 mg/kg in [1] and greater than 9 mg/kg in experiment [2]. `O=S(=O)(c1nc(-c2ccccc2)c(-c2ccccc2)[nH]1)C(F)F`: the ED50 in experiment [3] amounted to 6 mg/kg. On to `O=S(=O)(c1nc(-c2ccccc2Cl)c(-c2ccccc2Cl)[nH]1)C(F)(F)C(F)F`, for which the 50% effect level in experiment [4] (ED50) was put at a dose of 4.4 mg/kg.

In experiment [5], `COc1ccc(-c2nc(S(=O)(=O)C(F)(F)CF)[nH]c2-c2ccc(OC)cc2)cc1` displayed an ED50 of 0.53 mg/kg. In the case of `O=[N+]([O-])c1ccc(-c2[nH]c(S(=O)(=O)C(F)(F)C(F)F)nc2-c2ccc(F)cc2)cc1`, the ED50 in [6] was found to be 21.6 mg/kg; in experiment [2], 0.37 mg/kg. Regarding `Cc1ccc(-c2[nH]c(S(=O)(=O)C(F)(F)C(F)F)nc2-c2ccccc2)cc1`, the ED50 stood at 5.5 mg/kg in experiment [7] and 0.8 mg/kg in [2].

Take `[O-][S+](c1nc(-c2ccc(Cl)cc2)c(-c2ccc(Cl)cc2)[nH]1)C(F)(F)C(F)F` (centres undefined): the results for the median effective dose (ED50) in experiment [8] and in experiment [2] were 11 mg/kg and 0.22 mg/kg, respectively. For `COc1cccc(-c2nc(S(=O)(=O)C(F)(F)C(F)F)[nH]c2-c2cccc(OC)c2)c1`, in experiment [9], the ED50 was found to be 67 mg/kg. With `COc1ccc(-c2nc(S(=O)(=O)C(F)(F)F)[nH]c2-c2ccc(OC)cc2)cc1`, the ED50 in experiment [10] came out at 0.043 mg/kg. Consider `CC[S+]([O-])c1nc(-c2ccccc2)c(-c2ccccc2)[nH]1` (centres undefined), for which the ED50 in [11] was greater than 130 mg/kg. Besides, the Decrease in experiment [12] is recorded as 44%. Turning to `COc1ccc(-c2nc(S(=O)(=O)C(F)(F)C(F)I)[nH]c2-c2ccc(OC)cc2)cc1` (centres undefined), the ED50 in experiment [13] was 16.7 mg/kg; in experiment [2], 5 mg/kg. Turning to `O=S(=O)(c1nc(-c2ccc(Cl)c(Cl)c2)c(-c2ccccc2)[nH]1)C(F)(F)F`, the results for the ED50 in experiment [14] and in experiment [2] were 16 mg/kg and 0.35 mg/kg, respectively.

Consider `C=CSc1nc(-c2ccc(OC)cc2)c(-c2ccc(OC)cc2)[nH]1`, for which the ED50 in experiment [15] was determined as 34 mg/kg; in [2] it was 12 mg/kg. Consider `Fc1ccc(-c2nc(SC(F)(F)F)[nH]c2-c2ccc(F)cc2)cc1`, for which the median effective dose (ED50) in experiment [16] is 15.6 mg/kg; in experiment [2], 0.035 mg/kg. `Cc1ccc(-c2[nH]c(S(=O)(=O)C(F)(F)C(F)F)nc2-c2cccc(Cl)c2)cc1` yielded an ED50 in [17] of 49 mg/kg. In experiment [18], this compound showed a Decrease of 36%. Regarding `O=S(=O)(CC(F)(F)F)c1nc(-c2ccccc2)c(-c2ccccc2)[nH]1`, the ED50 in [19] was 10.4 mg/kg; in experiment [2] it was 15 mg/kg. Turning to `CCOc1ccc(-c2[nH]c(SC(F)(F)C(F)F)nc2-c2ccccc2)cc1`, in experiment [11], the 50% effective dose (ED50) is greater than 130 mg/kg. The compound further yielded a Decrease in experiment [20] of 32%. As to `C[S+]([O-])c1nc(-c2ccc(Cl)cc2)c(-c2ccc(Cl)cc2)[nH]1` (centres undefined), the ED50 in experiment [21] stood at 49 mg/kg; in experiment [2] it was 2.5 mg/kg. For the compound `COc1ccc(-c2nc(SC(F)F)[nH]c2-c2ccc(OC)cc2)cc1`, the 50% effective dose (ED50) in experiment [22] amounted to 112 mg/kg. As for `CCCS(=O)(=O)c1nc(-c2ccc(OC)cc2)c(-c2ccc(OC)cc2)[nH]1`, the ED50 in [23] worked out at 40 mg/kg; in [2], 9.5 mg/kg.
